What was measured:
Nucleic Acid = test: Inhibition of HCV RNA replication in a subgenomic bicistronic replicon assay in HB-1 cells; format: functional, cell-based, Hepacivirus hominis; details: Hepatitis C virus, HB1
Method in brief: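 Subgenomic bicistronic HCV replicon in HB-1 cells; viral RNA quantified by in situ RNase protection assay after 24 h of nucleoside treatment. EC50 averaged over at least two independent potency determinations. Nucleosides purified by preparative RP-HPLC, purity generally >98%.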

[1] = Cytotoxicity against HB-1 cells in an MTS-based assay; format: functional; details: HB1
[2] = Oral bioavailability in rat; format: ADME, organism-based; details: in vivo
Method in brief: (§1)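 Male CRL rats; single intravenous dose of 1.0 mg/kg (N = 2) and oral dose at […] (N = 3). Plasma sampled and analysed by a method described earlier; clearance, half-life, Cmax, Tmax and %F derived from plasma levels.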

[3] = Half-life in rats; format: ADME; details: rat, in vivo; method in brief: as §1
Hepatitis C virus = test: Compound was tested for the inhibition of HCV NS5B-mediated RNA synthesis; format: functional, Hepacivirus hominis
Method in brief: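 Enzymatic activity of HCV NS5B Δ21 measured with nucleoside 5'-triphosphates as inhibitors, by an earlier protocol. Triphosphates purified by anion exchange, desalted by RP-HPLC, >90% pure, identity confirmed by MS. IC50 averaged over at least three separate determinations.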

[4] = Clearance in rats when administered at a dose of 1 mg/kg i.v. and […] p.o.; format: ADME, organism-based; design: dose 1 mg/kg; details: rat, in vivo, iv; method in brief: as §1
[5] = Tmax value in rats; format: ADME; details: rat, in vivo; method in brief: as §1
[6] = Cmax value in rats; format: ADME, organism-based; details: rat, in vivo; method in brief: as §1

C[C@]1(O)C(n2cc(C(N)=O)c3c(N)ncnc32)O[C@H](CO)[C@H]1O (stereo partly drawn)
EC50 (Nucleic Acid): 0.08 µM | CC50 [1]: ~33 µM

C[C@@]1(O)[C@H](O)[C@@H](CO)O[C@H]1n1cnc2c(N)ncnc21
EC50 (Nucleic Acid): 0.26 µM | bioavailability [2]: 0% | half-life [3]: 18 min | IC50 (Hepatitis C virus): 1.9 µM | CC50 [1]: > 100 µM | Clearance [4]: > 200 mL/min/kg

C[C@@]1(O)[C@H](O)[C@@H](CO)O[C@H]1n1cnc2c(=O)[nH]c(N)nc21 [2'-B-METHYL-GUANOSINE]
EC50 (Nucleic Acid): 3.5 µM | bioavailability [2]: 85% | IC50 (Hepatitis C virus): 0.13 µM | CC50 [1]: > 100 µM

C[C@@]1(O)[C@H](O)[C@@H](CO)O[C@H]1n1cc(Cl)c2c(O)nc(N)nc21
EC50 (Nucleic Acid): > 100 µM | CC50 [1]: > 100 µM

Cc1cn([C@@H]2O[C@H](CO)[C@@H](O)[C@@]2(C)O)c2ncnc(N)c12
EC50 (Nucleic Acid): 34 µM | CC50 [1]: > 100 µM

C[C@@]1(O)[C@H](O)[C@@H](CO)O[C@H]1n1ccc2c(O)nc(N)nc21
EC50 (Nucleic Acid): > 100 µM | CC50 [1]: > 100 µM

C[C@]1(O)C(n2cc(C#N)c3c(N)ncnc32)O[C@H](CO)[C@H]1O (stereo partly drawn)
EC50 (Nucleic Acid): 3.1 µM | CC50 [1]: ~50 µM

C[C@@]1(O)[C@H](O)[C@@H](CO)O[C@H]1n1cc(Br)c2c(N)ncnc21
EC50 (Nucleic Acid): 0.24 µM | CC50 [1]: 40 µM

C[C@@]1(O)[C@H](O)[C@@H](CO)O[C@H]1n1ccc2c(N)nc(F)nc21
EC50 (Nucleic Acid): 100 µM | CC50 [1]: > 100 µM

C[C@@]1(O)[C@H](O)[C@@H](CO)O[C@H]1n1cc(Cl)c2c(N)ncnc21
EC50 (Nucleic Acid): 0.13 µM | CC50 [1]: ~50 µM

C[C@@]1(O)[C@H](O)[C@@H](CO)O[C@H]1n1ncc2c(N)ncnc21
EC50 (Nucleic Acid): > 100 µM | CC50 [1]: > 100 µM

C[C@@]1(O)[C@H](O)[C@@H](CO)O[C@H]1n1ccc2c(N)nc(N)nc21
EC50 (Nucleic Acid): 100 µM | CC50 [1]: > 100 µM

C[C@@]1(O)[C@H](O)[C@@H](CO)O[C@H]1n1cc(C(=O)O)c2c(N)ncnc21
EC50 (Nucleic Acid): 70 µM | CC50 [1]: > 100 µM

C[C@@]1(O)[C@H](O)[C@@H](CO)O[C@H]1n1ccc2c(N)nccc21
EC50 (Nucleic Acid): > 100 µM | CC50 [1]: > 100 µM

C[C@@]1(O)[C@H](O)[C@@H](CO)O[C@H]1n1ccc2c(N)ncnc21 [BETA-2'-C-METHYL-7-DEAZA-ADENOSINE]
EC50 (Nucleic Acid): 0.25 µM | CC50 [1]: > 100 µM

C[C@@]1(O)[C@H](O)[C@@H](CO)O[C@H]1n1cc(F)c2c(N)ncnc21
EC50 (Nucleic Acid): 0.07 µM | bioavailability [2]: 51% | Tmax [5]: 30 min | half-life [3]: 306 min | CC50 [1]: > 100 µM | Cmax [6]: 600 nM | Clearance [4]: 44 mL/min/kg
